Key:
Adenosine receptor A1 [1] = target: T1, Adenosine receptor A1 (Rattus norvegicus, UniProt P25099); experiment: Displacement of [3H]CCPA from adenosine A1 receptor in rat brain cortical membranes; type: cell membranes
T1 sequence (P25099 whole entry): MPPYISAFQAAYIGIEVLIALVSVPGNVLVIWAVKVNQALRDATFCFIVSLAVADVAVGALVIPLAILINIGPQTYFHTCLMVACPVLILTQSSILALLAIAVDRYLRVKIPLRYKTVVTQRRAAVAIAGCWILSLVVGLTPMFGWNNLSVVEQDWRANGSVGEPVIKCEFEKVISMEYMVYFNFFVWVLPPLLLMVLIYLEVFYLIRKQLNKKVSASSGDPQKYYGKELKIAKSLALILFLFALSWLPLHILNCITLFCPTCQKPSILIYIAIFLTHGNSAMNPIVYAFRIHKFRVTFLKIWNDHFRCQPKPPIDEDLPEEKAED

Adenosine receptor A2a = Adenosine receptor A2a (Homo sapiens, UniProt P29274); experiment: Displacement of [3H]MSX2 from recombinant human adenosine A2a receptor expressed in HEK293 cells; type: cell-based
Adenosine receptor A2b = target: T2, Adenosine receptor A2b (Homo sapiens, UniProt P29275); experiment: Displacement of [3H]PSB603 from recombinant human adenosine A2b receptor expressed in HEK293 cells; type: cell-based
T2 sequence (P29275 whole entry): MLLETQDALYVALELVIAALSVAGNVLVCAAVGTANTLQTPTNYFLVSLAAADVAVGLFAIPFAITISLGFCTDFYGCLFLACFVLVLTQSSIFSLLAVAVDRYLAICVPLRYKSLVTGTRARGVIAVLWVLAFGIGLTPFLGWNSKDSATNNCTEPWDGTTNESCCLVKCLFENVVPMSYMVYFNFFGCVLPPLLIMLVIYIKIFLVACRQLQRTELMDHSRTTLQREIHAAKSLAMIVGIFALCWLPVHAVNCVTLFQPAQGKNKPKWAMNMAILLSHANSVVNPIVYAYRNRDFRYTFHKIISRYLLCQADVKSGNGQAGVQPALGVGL

Adenosine receptor A3 = target: T3, Adenosine receptor A3 (Homo sapiens, UniProt P0DMS8); experiment: Displacement of [3H]PSB11 from recombinant human adenosine A3 receptor expressed in CHO cells; type: cell-based
T3 sequence (P0DMS8 whole entry): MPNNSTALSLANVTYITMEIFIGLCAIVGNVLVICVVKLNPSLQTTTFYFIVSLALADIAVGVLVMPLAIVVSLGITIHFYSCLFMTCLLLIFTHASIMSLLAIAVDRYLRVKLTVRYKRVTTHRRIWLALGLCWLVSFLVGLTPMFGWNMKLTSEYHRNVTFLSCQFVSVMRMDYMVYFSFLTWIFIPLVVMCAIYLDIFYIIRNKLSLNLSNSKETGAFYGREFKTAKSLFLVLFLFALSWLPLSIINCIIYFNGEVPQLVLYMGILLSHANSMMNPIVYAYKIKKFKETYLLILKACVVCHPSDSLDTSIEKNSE

[2] = target: T4, Amine oxidase [flavin-containing] A (Homo sapiens, UniProt P21397); experiment: Inhibition of recombinant human MAOA expressed in baculovirus infected BTI insect cells using p-tyramine as substrate preincubated for 30 mins followed by substrate addition and measured over 45 mins by horseradish peroxidase-Amplex Red-coupled fluorometric assay
T4 sequence (P21397 whole entry): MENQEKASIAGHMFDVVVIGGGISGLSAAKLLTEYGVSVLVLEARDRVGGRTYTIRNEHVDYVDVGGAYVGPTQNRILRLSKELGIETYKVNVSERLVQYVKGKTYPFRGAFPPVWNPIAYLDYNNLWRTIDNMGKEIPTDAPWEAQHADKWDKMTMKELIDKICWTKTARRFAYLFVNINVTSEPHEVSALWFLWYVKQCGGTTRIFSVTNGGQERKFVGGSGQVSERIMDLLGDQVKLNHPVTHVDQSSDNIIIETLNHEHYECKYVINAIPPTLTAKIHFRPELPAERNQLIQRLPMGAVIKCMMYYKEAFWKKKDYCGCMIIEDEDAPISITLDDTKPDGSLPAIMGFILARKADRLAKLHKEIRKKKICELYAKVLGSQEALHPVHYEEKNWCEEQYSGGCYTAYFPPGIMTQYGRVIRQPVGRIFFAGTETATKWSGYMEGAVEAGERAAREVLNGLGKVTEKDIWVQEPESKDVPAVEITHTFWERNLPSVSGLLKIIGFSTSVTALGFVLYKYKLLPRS
Outline: (§1)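 Human recombinant MAO-A or MAO-B enzyme. Activity detected fluorometrically with the Amplex Red monoamine oxidase assay.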

[3] = target: T5, Amine oxidase [flavin-containing] B (Homo sapiens, UniProt P27338); experiment: Inhibition of recombinant human MAOB expressed in baculovirus infected BTI insect cells using p-tyramine as substrate preincubated for 30 mins followed by substrate addition and measured over 45 mins by horseradish peroxidase-Amplex Red-coupled fluorometric assay; outline: as §1
T5 sequence (P27338 whole entry): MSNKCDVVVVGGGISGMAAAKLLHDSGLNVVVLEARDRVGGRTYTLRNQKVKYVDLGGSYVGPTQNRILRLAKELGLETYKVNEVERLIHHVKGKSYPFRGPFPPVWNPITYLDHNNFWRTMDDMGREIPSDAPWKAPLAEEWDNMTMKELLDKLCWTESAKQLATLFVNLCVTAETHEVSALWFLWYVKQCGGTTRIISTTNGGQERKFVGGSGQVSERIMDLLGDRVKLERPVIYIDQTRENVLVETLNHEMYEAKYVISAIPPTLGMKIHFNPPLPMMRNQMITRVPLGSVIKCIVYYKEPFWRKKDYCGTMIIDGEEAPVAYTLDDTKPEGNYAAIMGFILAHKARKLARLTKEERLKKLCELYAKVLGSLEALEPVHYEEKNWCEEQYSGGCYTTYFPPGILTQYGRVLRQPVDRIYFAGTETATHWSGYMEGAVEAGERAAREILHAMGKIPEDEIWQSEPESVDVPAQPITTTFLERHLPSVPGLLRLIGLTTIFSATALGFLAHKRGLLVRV

[4] = target: T4, Amine oxidase [flavin-containing] A; experiment: Inhibition of recombinant human MAOA expressed in baculovirus infected BTI insect cells at 1 to 100 uM using p-tyramine as substrate preincubated for 30 mins followed by substrate addition and measured over 45 mins by horseradish peroxidase-Amplex Red-coupled fluorometric assay relative to control; settings: 0.75 h; outline: as §1
Adenosine receptor A1 [5] = target: T6, Adenosine receptor A1 (Homo sapiens, UniProt P30542); experiment: Displacement of [3H]CCPA from recombinant human adenosine A1 receptor expressed in CHO cells; type: cell-based
T6 sequence (P30542 whole entry): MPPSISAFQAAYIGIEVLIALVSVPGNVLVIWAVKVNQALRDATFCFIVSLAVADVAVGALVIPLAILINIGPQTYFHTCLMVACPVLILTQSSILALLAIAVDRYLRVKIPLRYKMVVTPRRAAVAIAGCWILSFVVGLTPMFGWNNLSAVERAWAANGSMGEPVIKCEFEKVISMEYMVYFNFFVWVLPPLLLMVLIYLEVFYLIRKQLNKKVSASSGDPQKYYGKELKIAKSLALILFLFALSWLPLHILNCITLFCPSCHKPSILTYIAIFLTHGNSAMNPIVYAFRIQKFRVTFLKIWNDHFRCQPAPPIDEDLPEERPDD

[6] = target: T7, Adenosine receptor A2b (Homo sapiens) (UniProt P29275); experiment: Displacement of [3H]PSB603 from recombinant human adenosine A2b receptor expressed in HEK293 cells at 1 uM relative to control; type: cell-based
T7 sequence (whole entry): T2 sequence (P29275 whole entry)
Outline: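 Purchased membranes of HEK cells expressing human A2A ([3H]MSX-2) or human A2B ([3H]PSB-603). A single high compound concentration is screened first; for potent compounds, full inhibition curves spanning 3 orders of magnitude. At least three independent experiments.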

[7] = target: T8, Adenosine receptor A3 (Homo sapiens) (UniProt P0DMS8); experiment: Displacement of [3H]PSB11 from recombinant human adenosine A3 receptor expressed in CHO cells at 1 uM relative to control; type: cell-based
T8 sequence (whole entry): T3 sequence (P0DMS8 whole entry)
Outline: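 Purchased membranes of CHO cells expressing human A1 ([3H]CCPA) or human A3 ([3H]PSB-11). A single high compound concentration is screened first; for potent compounds, full inhibition curves spanning 3 orders of magnitude. At least three independent experiments.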

Chain of Adenosine receptor A2a (P29274 whole entry): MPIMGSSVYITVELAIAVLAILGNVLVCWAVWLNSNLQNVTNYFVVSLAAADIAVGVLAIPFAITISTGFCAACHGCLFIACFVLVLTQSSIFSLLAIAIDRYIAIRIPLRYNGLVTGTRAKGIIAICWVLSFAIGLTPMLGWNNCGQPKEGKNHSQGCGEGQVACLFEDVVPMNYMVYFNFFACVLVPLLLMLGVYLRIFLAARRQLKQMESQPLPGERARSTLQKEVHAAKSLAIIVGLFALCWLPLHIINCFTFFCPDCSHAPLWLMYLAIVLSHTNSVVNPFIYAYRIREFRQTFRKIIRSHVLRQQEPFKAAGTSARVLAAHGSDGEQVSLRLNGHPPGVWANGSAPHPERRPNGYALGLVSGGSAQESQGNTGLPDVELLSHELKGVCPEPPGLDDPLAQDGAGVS

Compound	Ki (Adenosine receptor A1 [1]) [nM]	Ki (Adenosine receptor A2a) [nM]	Ki (Adenosine receptor A2b) [nM]	Ki (Adenosine receptor A3) [nM]	IC50 [2] [nM]	IC50 [3] [nM]	inhibition (INH) [4] [%]	Ki (Adenosine receptor A1 [5]) [nM]	inhibition [6] [%]	inhibition [7] [%]
Cn1c(=O)c2c(nc3n2CCCN3Cc2ccc(F)c(Br)c2)n(C)c1=O	4360	8270	> 1000	> 1000	> 1000	346	1			
Cn1c(=O)c2c(nc3n2CCCN3Cc2cc(C(F)(F)F)ccc2Cl)n(C)c1=O	931	> 1000	> 1000	> 1000		1070				
Cn1c(=O)c2c(nc3n2CCCN3Cc2ccc(Br)cc2F)n(C)c1=O	4130	> 1000	> 1000	> 1000	> 1000	426	-2			
Cn1c(=O)c2c(nc3n2CCCN3Cc2ccc(C(C)(C)C)cc2)n(C)c1=O						1350				
COc1ccc(CN2CCCn3c2nc2c3c(=O)n(C)c(=O)n2C)cc1Cl	> 1000	8000	> 1000	> 1000	> 100000	407	38			
Cn1c(=O)c2c(nc3n2CCCN3Cc2ccc(Cl)c(C(F)(F)F)c2)n(C)c1=O	> 1000	> 1000	> 1000	> 1000	> 1000	310	2			
Cn1c(=O)c2c(nc3n2CCCN3Cc2cc(Br)ccc2F)n(C)c1=O	486	> 1000	> 1000	> 1000		1180				
Cc1cccc(CN2CCCn3c2nc2c3c(=O)n(C)c(=O)n2C)c1	1910	> 1000	> 1000	> 1000	> 100000	313	17			
Cn1c(=O)c2c(nc3n2CCCN3Cc2ccc(Cl)cc2F)n(C)c1=O	4900	8910	> 1000	> 1000	> 1000	377	2			
Cn1c(=O)c2c(nc3n2CCCN3Cc2cc(Cl)ccc2Cl)n(C)c1=O	3020	> 1000	> 1000	> 1000		758				
COc1ccc(Cl)c(CN2CCCn3c2nc2c3c(=O)n(C)c(=O)n2C)c1F	927	627			> 100000	840	16			
Cn1c(=O)c2c(nc3n2CCCN3Cc2cccc(Br)c2)n(C)c1=O	965	1700	> 1000	> 1000	> 1000	396	-1			
Cn1c(=O)c2c(nc3n2CCCN3Cc2ccc(Cl)c(F)c2)n(C)c1=O	> 1000	> 1000	> 1000	> 1000	> 100000	264	9			
Cn1c(=O)c2c(nc3n2CCCCN3Cc2cccc(Br)c2)n(C)c1=O		> 1000	> 1000	> 1000	> 1000	371	6	651	41	26
Cn1c(=O)c2c(nc3n2CCCN3Cc2ccccc2F)n(C)c1=O	1780	1210	> 1000	> 1000	> 1000	583	-1			
Cn1c(=O)c2c(nc3n2CCCN3Cc2ccc(F)cc2Cl)n(C)c1=O	> 1000	> 1000	> 1000	> 1000		411				
